Consider 13 compounds from ChEMBL document CHEMBL2069249, “Saquayamycins G-K, cytotoxic angucyclines from Streptomyces sp. Including two analogues bearing the aminosugar rednose” (J Nat Prod, 2012).

Test [1] can be described thus: Inhibition of bovine brain FPTase. Set-up: species or system Bos taurus.
The next test relates to PC-3. Description: Growth inhibition of human PC3 cells incubated for 48 hrs by resazurin dye reduction based fluorimetric assay. It counts as functional. Conditions: PC-3, 48 h. The gist of the method:
(§1)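 Cells seeded at 5 × 10^3 per well in full growth medium, adhered overnight, then medium replaced with fresh medium containing serial compound concentrations or DMSO control; 48 h at 37 °C. Resazurin added, 3 h at 37 °C; fluorescence ex 560/em 590 nm, time-zero reading subtracted. GI50 by nonlinear sigmoidal dose-response fit; landomycin A positive control; four replicates.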
Background: Resazurin is reduced to fluorescent resorufin, in cell work by metabolically active cells.

The subject of a further test is NCI-H460. Description: Growth inhibition of human NCI-H460 cells incubated for 48 hrs by resazurin dye reduction based fluorimetric assay. Conditions: NCI-H460, 48 h. It counts as functional. The gist of the method: as §1
In test [2] the target is Nitric oxide synthase, inducible (Homo sapiens, UniProt P35228). Description: Inhibition of iNOS.
Chain of Nitric oxide synthase, inducible (P35228 whole entry): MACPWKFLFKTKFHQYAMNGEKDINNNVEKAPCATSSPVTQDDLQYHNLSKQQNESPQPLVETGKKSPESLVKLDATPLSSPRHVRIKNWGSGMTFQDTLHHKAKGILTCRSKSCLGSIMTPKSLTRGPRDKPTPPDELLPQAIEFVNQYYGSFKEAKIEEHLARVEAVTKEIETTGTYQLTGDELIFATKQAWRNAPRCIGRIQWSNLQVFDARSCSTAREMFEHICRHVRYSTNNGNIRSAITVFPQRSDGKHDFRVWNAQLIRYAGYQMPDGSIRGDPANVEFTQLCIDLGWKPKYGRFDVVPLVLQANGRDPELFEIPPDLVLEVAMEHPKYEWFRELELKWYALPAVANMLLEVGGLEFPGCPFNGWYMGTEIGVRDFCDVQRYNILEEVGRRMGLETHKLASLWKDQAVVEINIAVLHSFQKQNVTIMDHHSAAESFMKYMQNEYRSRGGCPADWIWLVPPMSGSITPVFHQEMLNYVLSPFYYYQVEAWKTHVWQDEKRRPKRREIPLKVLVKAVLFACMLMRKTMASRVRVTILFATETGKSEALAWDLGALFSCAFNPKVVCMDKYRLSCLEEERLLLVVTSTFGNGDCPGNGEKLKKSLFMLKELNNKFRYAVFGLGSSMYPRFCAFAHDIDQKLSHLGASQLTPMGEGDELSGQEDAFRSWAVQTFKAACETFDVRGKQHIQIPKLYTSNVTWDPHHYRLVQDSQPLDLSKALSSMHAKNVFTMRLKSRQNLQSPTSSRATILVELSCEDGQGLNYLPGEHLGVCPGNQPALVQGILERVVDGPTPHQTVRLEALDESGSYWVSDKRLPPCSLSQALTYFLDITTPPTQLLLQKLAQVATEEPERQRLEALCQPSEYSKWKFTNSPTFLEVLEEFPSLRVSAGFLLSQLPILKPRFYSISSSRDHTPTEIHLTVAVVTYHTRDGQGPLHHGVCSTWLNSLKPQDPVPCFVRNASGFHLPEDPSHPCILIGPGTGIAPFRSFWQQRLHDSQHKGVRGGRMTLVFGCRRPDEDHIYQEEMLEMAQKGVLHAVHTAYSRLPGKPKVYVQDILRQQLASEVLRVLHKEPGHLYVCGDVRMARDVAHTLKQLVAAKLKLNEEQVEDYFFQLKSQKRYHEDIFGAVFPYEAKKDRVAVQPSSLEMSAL

The structures appear in SMILES notation.

For orientation: IC50 means the point on the concentration scale where inhibition reaches its midpoint. A low value points to higher potency. In the case of `C[C@@H]1O[C@@H](O[C@H]2CC[C@H](O[C@@]3(C)CC(=O)[C@]4(O)C5=C(C=C[C@]4(O)C3)C(=O)c3c(ccc([C@H]4C[C@@H](O)[C@H](O[C@H]6CCC(=O)[C@H](C)O6)[C@@H](C)O4)c3O)C5=O)O[C@H]2C)C=CC1=O` [SAQUAYAMYCINS F], half-maximal inhibition in test [1] (IC50) was put at 2 µM. This lies in the single-digit micromolar range.
What is called GI50 is the concentration that inhibits growth by half. Read a low GI50 as greater sensitivity of the cells. In the case of `C[C@@H]1O[C@@H](O[C@H]2CC[C@H](O[C@@]3(C)CC(=O)[C@]4(O)C5=C(C=C[C@]4(O)C3)C(=O)c3c(ccc([C@H]4C[C@@H](O)[C@H](O[C@@H]6O[C@@H](C)C(=O)C=C6N)[C@@H](C)O4)c3O)C5=O)O[C@H]2C)C=CC1=O` (relative stereo) [SAQUAYAMYCIN I], the values for the concentration for 50% growth inhibition (GI50) in the test with PC-3 and in the test with NCI-H460 were 0.915 µM and 7.94 µM, respectively.
Regarding `Cc1cc(O)c2c(c1)C[C@@H](O)C1=C2C(=O)c2c(O)ccc(O[C@H]3C[C@@H](O)[C@H](O[C@H]4C[C@@H](O[C@H]5CC[C@H](O[C@H]6C[C@@H](O)[C@H](O[C@H]7C[C@@H](O[C@H]8CC[C@H](O)[C@H](C)O8)[C@H](O)[C@@H](C)O7)[C@@H](C)O6)[C@H](C)O5)[C@H](O)[C@@H](C)O4)[C@@H](C)O3)c2C1=O` [LANDOMYCIN A], the GI50 in the test with PC-3 came out at 0.55 µM; in the test with NCI-H460, 4.11 µM.
With `C[C@@H]1O[C@@H](O[C@H]2CC[C@H](O[C@@]3(C)CC(=O)[C@]4(O)C5=C(C=C[C@]4(O)C3)C(=O)c3c(ccc([C@H]4C[C@@H](O)[C@H](O[C@H]6CC[C@H](O)[C@H](C)O6)[C@@H](C)O4)c3O)C5=O)O[C@H]2C)C=CC1=O` [SAQUAYAMYCIN K], the results for the GI50 in the test on PC-3 and with NCI-H460 were 0.148 µM and 7.28 µM, respectively.
As for `C[C@@H]1O[C@@H](O[C@H]2CC[C@H](O[C@@]3(C)CC(=O)[C@]4(O)C5=C(C=C[C@]4(O)C3)C(=O)c3c(ccc([C@H]4C[C@@H](O)[C@H](O)[C@@H](C)O4)c3O)C5=O)O[C@H]2C)C=CC1=O` (relative stereo) [SAQUAYAMYCIN G], the GI50 was found to be 0.553 µM with PC-3 and 6.72 µM in the test with NCI-H460.
In test [2], `C[C@@H]1O[C@@H](O[C@H]2CC[C@H](O[C@H]3[C@H](O)C[C@H](c4ccc5c(c4O)C(=O)C4=C(C5=O)[C@@]5(O)C(=O)C[C@](C)(O)C[C@@]5(O)C=C4)O[C@@H]3C)O[C@H]2C)C=CC1=O` gave an IC50 of 43.5 µM.
With `C[C@@H]1O[C@@H](O[C@H]2CC[C@H](O[C@@]3(C)CC(=O)[C@]4(O)C5=C(C=C[C@]4(O)C3)C(=O)c3c(ccc([C@H]4C[C@H]6O[C@H]7CC(=O)[C@H](C)O[C@H]7O[C@@H]6[C@@H](C)O4)c3O)C5=O)O[C@H]2C)C=CC1=O` [SAQUAYAMYCIN B], the results for the GI50 in the test with PC-3 and in the test on NCI-H460 were 0.0745 µM and 3.93 µM, respectively.
On to `C[C@@H]1O[C@@H](O[C@H]2[C@H](O)C[C@H](c3ccc4c(c3O)C(=O)C3=C(C4=O)[C@@]4(O)C(=O)C[C@](C)(O[C@H]5CC[C@H](O[C@H]6CCC(=O)[C@H](C)O6)[C@H](C)O5)C[C@@]4(O)C=C3)O[C@@H]2C)C=CC1=O` [SAQUAYAMYCINS E], for which, in test [1], inhibition was half-maximal at 1.8 µM (IC50).
Take `C[C@@H]1O[C@@H](O[C@H]2[C@H](O)C[C@H](c3ccc4c(c3O)C(=O)C3=C(C4=O)[C@@]4(O)C(=O)C[C@](C)(O[C@H]5CC[C@H](O[C@H]6C=CC(=O)[C@H](C)O6)[C@H](C)O5)C[C@@]4(O)C=C3)O[C@@H]2C)C=CC1=O` [SAQUAYAMYCINS A]: the 50% growth inhibitory concentration (GI50) came to 0.106 µM in the test with PC-3 and 6.2 µM in the test on NCI-H460.
For the compound `C[C@@H]1O[C@H]2O[C@@H]3[C@@H](C)O[C@@H](c4ccc5c(c4O)C(=O)C4=C(C5=O)[C@@]5(O)C(=O)C[C@](C)(O[C@H]6CC[C@H](O[C@H]7CC[C@H](O)[C@H](C)O7)[C@H](C)O6)C[C@@]5(O)C=C4)C[C@H]3O[C@H]2CC1=O` [SAQUAYAMYCIN J], the GI50 came to 0.179 µM with PC-3 and 5.69 µM with NCI-H460.
With `C[C@@H]1O[C@@H](O[C@H]2[C@H](O)C[C@H](c3ccc4c(c3O)C(=O)C3=C(C4=O)[C@@]4(O)C(=O)C[C@](C)(O)C[C@@]4(O)C=C3)O[C@@H]2C)C=CC1=O` [SAQUAYAMYCINS A1], the concentration for half-maximal inhibition (IC50) in test [2] was 101 µM.
For the compound `C[C@@H]1O[C@H]2O[C@@H]3[C@@H](C)O[C@@H](c4ccc5c(c4O)C(=O)C4=C(C5=O)[C@@]5(O)C(=O)C[C@](C)(O)C[C@@]5(O)C=C4)C[C@H]3O[C@H]2CC1=O` [SAQUAYAMYCIN B1], the GI50 in the test on PC-3 came out at 1.76 µM; with NCI-H460, 13.2 µM.
For `C[C@@H]1O[C@@H](O[C@H]2CC[C@H](O[C@@]3(C)CC(=O)[C@]4(O)C5=C(C=C[C@]4(O)C3)C(=O)c3c(ccc([C@H]4C[C@H]6O[C@H]7CC(=O)[C@H](C)O[C@H]7O[C@@H]6[C@@H](C)O4)c3O)C5=O)O[C@H]2C)C(N)=CC1=O` [SAQUAYAMYCIN H] the same measures were 0.79 µM and 3.3 µM.
